# Measured values gathered from unrelated publications.
# ADORA3: Adenosine receptor A3 (ADORA3, Homo sapiens, UniProt P0DMS8)
# Liver carboxylesterase: Liver carboxylesterase (Sus scrofa, UniProt Q29550)
# DRD2: D(2) dopamine receptor (DRD2, Homo sapiens, UniProt P14416)
target,effect on,action,technique,pH,setting,Ki [µM],SMILES
ADORA3,ligand displacement,,radioligand,,,0.00451,CCNC(=O)[C@H]1O[C@@H](n2cnc3c(N)nc(NN=C[C@H]4CCC=CO4)nc32)[C@H](O)[C@@H]1O
ADORA3,ligand displacement,,radioligand,,cell membranes,> 10,CCCCCCN1CCCn2c1nc1c2c(=O)n(C)c(=O)n1C
ADORA3,ligand displacement,,radioligand,,cell membranes,0.0218,CNC(=O)[C@@]12C[C@@H]1[C@@H](n1cnc3c(NCc4cccc(C#CCCCCc5cn(C67CC8CC(CC(C8)C6)C7)nn5)c4)nc(Cl)nc31)[C@H](O)[C@@H]2O
"Melanocortin receptor 3 (MC3R, Homo sapiens, UniProt P41968)",ligand displacement in cells,,radioligand,,,> 1,CCCC[C@H](NC(=O)[C@H](CO)NC(=O)[C@H](Cc1ccc(O)cc1)NC(=O)[C@H](CO)NC(C)=O)C(=O)N[C@@H](CCC(=O)O)C(=O)N[C@@H](Cc1c[nH]cn1)C(=O)N[C@@H](C)C(=O)N[C@@H](CCCNC(=N)N)C(=O)N[C@@H](Cc1c[nH]c2ccccc12)C(=O)NCC(=O)N[C@@H](CCCCN)C(=O)N1CCC[C@H]1C(=O)N[C@H](C(=O)NCC(=O)N[C@@H](CCCCN)C(=O)N[C@@H](CCCCN)C(=O)N[C@@H](CCCNC(=N)N)C(N)=O)C(C)C
Liver carboxylesterase,enzyme activity,inhibitor,HPLC,pH 7.4,,16,CCCCC[C@H](O)/C=C/C1=C(CCCCCCC(=O)O)C(=O)CC1
DRD2,ligand displacement,,radioligand,,,0.209,O=C1c2ccccc2CCCN1CCCCN1CCN(c2ccccn2)CC1
ADORA3,ligand displacement,,radioligand,,cell membranes,> 10,CC(C)CN1CCCn2c1nc1c2c(=O)n(C)c(=O)n1C
DRD2,ligand displacement,,radioligand,,,0.794,Oc1ccc(CCC2=NCCN2CCc2ccccc2)cc1
Liver carboxylesterase,enzyme activity,inhibitor,HPLC,,,190,COC(=O)[C@H](CSC/C=C(\C)CC/C=C(\C)CCC=C(C)C)NC(=O)c1ccc(-c2ccccc2)cc1
"Vasopressin V2 receptor (AVPR2, Homo sapiens, UniProt P30518)",ligand displacement,,radioligand,,cell membranes,6.9,NCCCC[C@H](NC(=O)[C@@H]1CCCN1C(=O)[C@@H]1CSSC[C@H](NC(=O)CNC(=O)CNC(=O)CN)C(=O)N[C@@H](Cc2ccc(O)cc2)C(=O)N[C@@H](Cc2ccccc2)C(=O)N[C@@H](CCC(N)=O)C(=O)N[C@@H](CC(N)=O)C(=O)N1)C(=O)NCC(N)=O
ADORA3,ligand displacement,,radioligand,,cell membranes,> 10,CC(C)N1CCCn2c1nc1c2c(=O)n(C)c(=O)n1C
Liver carboxylesterase,enzyme activity,inhibitor,HPLC,,,> 28,CCCCC[C@H](O)/C=C/[C@H]1[C@H](O)CC(=O)[C@@H]1CCCCCCC(=O)O
ADORA3,ligand displacement,,radioligand,,cell membranes,> 10,CC(C)CC(C)N1CCCn2c1nc1c2c(=O)n(C)c(=O)n1C (stereo not shown)
"Melanocyte-stimulating hormone receptor (MC1R, Homo sapiens, UniProt Q01726)",ligand displacement in cells,,,,,0.198,CC[C@H](C)[C@H](NC(=O)CN)C(=O)N[C@H](C(=O)N[C@@H](CC(N)=O)C(=O)N[C@H](C(=O)N[C@@H](CC(C)C)C(=O)N[C@@H](CCC(N)=O)C(=O)N[C@@H](CCCCN)C(=O)N[C@@H](Cc1ccc(O)cc1)C(=O)N[C@@H](Cc1ccc(O)cc1)C(=O)N[C@@H](CO)C(=O)N[C@@H](CCCNC(=N)N)C(=O)N[C@H](C(=O)N[C@@H](CCCNC(=N)N)C(=O)NCC(=O)NCC(=O)N[C@@H](CCCNC(=N)N)C(=O)N[C@@H](CO)C(=O)N[C@@H](C)C(=O)N[C@H](C(=O)N[C@@H](CC(C)C)C(=O)N[C@@H](CO)C(=O)N[C@H]1CSSC[C@@H](C(=O)N[C@@H](CCCNC(=N)N)C(=O)N[C@@H](CCCNC(=N)N)C(=O)N[C@@H](CCCCN)C(=O)N[C@@H](CCCCN)C(N)=O)NC(=O)[C@H](CO)NC(=O)[C@H](CCCCN)NC(=O)[C@H](CCCNC(=N)N)NC(=O)CNC(=O)[C@H](CCCNC(=N)N)NC(=O)[C@H]([C@@H](C)O)NC(=O)[C@H](CO)NC(=O)[C@H](CO)NC(=O)[C@H](CCCCN)NC(=O)CNC(=O)[C@H]([C@@H](C)CC)NC(=O)[C@H](CCC(N)=O)NC(=O)[C@H](CCC(=O)O)NC(=O)[C@H](CCC(=O)O)NC(=O)[C@H](CCCCN)NC(=O)[C@@H]2CCCN2C(=O)[C@H](CC(C)C)NC1=O)C(C)C)C(C)C)[C@@H](C)O)[C@@H](C)CC
Liver carboxylesterase,enzyme activity,inhibitor,HPLC,pH 7.4,,12,CCCCC[C@H](O)/C=C/[C@H]1C=CC(=O)[C@@H]1C/C=C\CCCC(=O)O
ADORA3,ligand displacement,,radioligand,,cell membranes,> 10,CCCCCC(C)N1CCCn2c1nc1c2c(=O)n(C)c(=O)n1C (stereo not shown)
"5-hydroxytryptamine receptor 1E (HTR1E, Homo sapiens, UniProt P28566)",cell-free assay,,radioligand,,,> 10,CCCCN1CCC(COC(=O)c2ccc(N)c(OCF)c2)CC1
ADORA3,ligand displacement,,radioligand,,cell membranes,> 10,C=CCN1CCCn2c1nc1c2c(=O)n(C)c(=O)n1C
ADORA3,ligand displacement,,radioligand,,cell membranes,0.0226,CNC(=O)[C@@]12C[C@@H]1[C@@H](n1cnc3c(NCc4cn(-c5ccc(F)c(N)c5)nn4)nc(Cl)nc31)[C@H](O)[C@@H]2O
